Experimental data reported in ChEMBL document CHEMBL3351561, “Discovery of 9-(1-anilinoethyl)-2-morpholino-4-oxo-pyrido[1,2-a]pyrimidine-7-carboxamides as PI3Kβ/δ inhibitors for the treatment of PTEN-deficient tumours” (Bioorg Med Chem Lett, 2014).
Values after ≈ are worked out from the molar mass of the structure shown.

How the values were obtained:
[1] = tested on: Mus musculus; test: Inhibition of Akt phosphorylation in SCID mouse xenografted with PTEN-null human PC3 cells at 100 mg/kg, po measured after 4 hrs; assay type: functional; settings: PC-3, 4 h
Summary of the method: (§1)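 SCID mice carrying PTEN-null PC3 prostate xenografts received a single oral dose as a suspension (50, 100 or 200 mg/kg).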

[2] = Fraction unbound in human plasma; assay type: ADME, cell-free
Summary of the method: (§2)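 Protein binding was measured in nude mouse plasma and in human plasma and is expressed as fraction unbound (%).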

[3] = target: T1, Phosphatidylinositol 4,5-bisphosphate 3-kinase catalytic subunit delta isoform (Homo sapiens, UniProt O00329); test: Inhibition of human recombinant PI3Kdelta assessed as depletion of ATP substrate by Ultra Glo luciferase assay
T1 sequence (O00329 whole entry): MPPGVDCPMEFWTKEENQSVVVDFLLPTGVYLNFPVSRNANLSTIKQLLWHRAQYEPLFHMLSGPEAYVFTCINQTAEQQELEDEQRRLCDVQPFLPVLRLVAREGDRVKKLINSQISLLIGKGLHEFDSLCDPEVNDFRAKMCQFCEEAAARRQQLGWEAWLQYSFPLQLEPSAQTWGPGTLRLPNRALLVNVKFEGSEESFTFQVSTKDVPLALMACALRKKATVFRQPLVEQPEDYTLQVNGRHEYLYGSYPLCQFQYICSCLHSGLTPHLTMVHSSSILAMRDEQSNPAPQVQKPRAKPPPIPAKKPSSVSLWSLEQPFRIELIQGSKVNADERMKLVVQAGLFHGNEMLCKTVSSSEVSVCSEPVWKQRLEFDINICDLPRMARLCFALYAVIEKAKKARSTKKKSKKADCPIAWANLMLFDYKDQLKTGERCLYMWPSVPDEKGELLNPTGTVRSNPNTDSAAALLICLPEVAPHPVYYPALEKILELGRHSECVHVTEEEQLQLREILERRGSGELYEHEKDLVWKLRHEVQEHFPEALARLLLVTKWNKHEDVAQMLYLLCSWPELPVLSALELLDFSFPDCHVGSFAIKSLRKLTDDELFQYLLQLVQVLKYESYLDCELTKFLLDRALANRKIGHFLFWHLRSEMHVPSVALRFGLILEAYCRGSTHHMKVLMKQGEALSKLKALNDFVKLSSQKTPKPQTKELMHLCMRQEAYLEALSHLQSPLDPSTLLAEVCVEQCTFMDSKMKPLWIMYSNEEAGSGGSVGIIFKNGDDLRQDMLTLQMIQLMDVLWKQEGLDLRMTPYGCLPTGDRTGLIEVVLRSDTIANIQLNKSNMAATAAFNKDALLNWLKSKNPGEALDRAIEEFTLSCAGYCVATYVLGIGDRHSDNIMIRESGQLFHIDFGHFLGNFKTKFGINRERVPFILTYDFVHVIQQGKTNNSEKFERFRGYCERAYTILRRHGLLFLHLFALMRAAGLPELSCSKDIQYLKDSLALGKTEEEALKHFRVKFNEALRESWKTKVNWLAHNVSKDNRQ
Summary of the method: (§3)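 Enzyme IC50s are reported as the geometric mean of 3 or more values.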

[4] = Fraction unbound in mouse plasma; assay type: ADME, cell-free; summary of the method: as §2
[5] = target: T2, Phosphatidylinositol 4,5-bisphosphate 3-kinase catalytic subunit beta isoform (Homo sapiens, UniProt P42338); test: Inhibition of PI3Kbeta in human MAD-MB-468 cells assessed as inhibition of Ser473 Akt phosphorylation by cellular potency assay
[6] = tested on: Mus musculus; test: Inhibition of Akt phosphorylation in SCID mouse xenografted with PTEN-null human PC3 cells at 100 mg/kg, po measured after 1 hr; assay type: functional; settings: PC-3, 1 h; summary of the method: as §1
[7] = Ratio of total plasma concentration in PTEN-null human PC3 cells xenografted in SCID mouse at 100 mg/kg, po single dose at 8 hrs to IC50 for PI3Kbeta in human MAD-MB-468 cells; parameters: species or system PC-3
[8] = Clearance in mouse plasma at 5 umol/kg, iv and 30 umol/kg, po; assay type: ADME, organism-based
Summary of the method: (§4)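 […] mice were dosed at 5 µmol/kg i.v. and 30 µmol/kg p.o. Clearance is given in mL/min/kg and oral bioavailability in %.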

[9] = Total plasma concentration in SCID mouse xenografted with PTEN-null human PC3 cells at 100 mg/kg, po measured after 1 hr; assay type: ADME, organism-based, PC-3; parameters: dose 100 mg/kg, route oral
Summary of the method: (§5)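 Total plasma concentration was measured in SCID mice carrying PC3 xenografts after a single oral dose given as a suspension (50, 100 or 200 mg/kg). Samples were taken at 0.5 to 8 h.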

[10] = Intrinsic clearance in human hepatocytes measured per 10^6 cells; assay type: ADME, cell-based, Hepatocyte; settings: read-out: CLH
Summary of the method: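 Intrinsic clearance was measured in human hepatocytes and is expressed in µL/min/10^6 cells.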

[11] = Total plasma concentration in SCID mouse xenografted with PTEN-null human PC3 cells at 100 mg/kg, po measured after 8 hrs; assay type: ADME, organism-based, PC-3; parameters: dose 100 mg/kg, route oral; summary of the method: as §5
[12] = Solubility of the compound in phosphate buffer at pH 7.4; assay type: physicochemical
Summary of the method: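 Solubility was measured from solid material in phosphate buffer at pH 7.4.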

[13] = Bioavailability in mouse plasma at 5 umol/kg, iv and 30 umol/kg, po; assay type: ADME, organism-based; summary of the method: as §4
[14] = Total plasma concentration in SCID mouse xenografted with PTEN-null human PC3 cells at 100 mg/kg, po measured after 4 hrs; assay type: ADME, organism-based, PC-3; parameters: dose 100 mg/kg, route oral; summary of the method: as §5
[15] = target: T3, Phosphatidylinositol 4,5-bisphosphate 3-kinase catalytic subunit alpha isoform (Homo sapiens, UniProt P42336); test: Inhibition of human recombinant PI3Kalpha assessed as depletion of ATP substrate by Ultra Glo luciferase assay; summary of the method: as §3
[16] = target: T2, Phosphatidylinositol 4,5-bisphosphate 3-kinase catalytic subunit beta isoform; test: Inhibition of human recombinant PI3Kbeta assessed as depletion of ATP substrate by Ultra Glo luciferase assay; summary of the method: as §3
[17] = Buffer/octanol partition coefficient, log D of the compound at pH 7.4 by shake flask method; assay type: physicochemical
Summary of the method: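 LogD at pH 7.4 was measured by shake-flask with a buffer/octanol volume ratio of 100:1.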

[18] = Ratio of total plasma concentration in PTEN-null human PC3 cells xenografted in SCID mouse at 100 mg/kg, po single dose at 4 hrs to IC50 for PI3Kbeta in human MAD-MB-468 cells; parameters: species or system PC-3
[19] = tested on: Mus musculus; test: Inhibition of Akt phosphorylation in SCID mouse xenografted with PTEN-null human PC3 cells at 100 mg/kg, po measured after 8 hrs; assay type: functional; settings: PC-3, 8 h; summary of the method: as §1
[20] = Ratio of total plasma concentration in PTEN-null human PC3 cells xenografted in SCID mouse at 100 mg/kg, po single dose at 1 hrs to IC50 for PI3Kbeta in human MAD-MB-468 cells; parameters: species or system PC-3
[21] = target: T3, Phosphatidylinositol 4,5-bisphosphate 3-kinase catalytic subunit alpha isoform; test: Inhibition of PI3Kalpha in human BT474 cells assessed as inhibition of […] Akt phosphorylation after 2 hrs by fluorescence assay; assay type: cell-based, BT-474
Summary of the method: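 BT474 cells were seeded in DMEM with 10% FCS and 1% glutamine and left to adhere overnight, then treated with compound in DMSO for 2 h at 37 °C and 5% CO2. Cells were lysed with a phosphatase/protease-inhibitor buffer. Lysate was captured on anti-total-Akt plates, probed with anti-phospho-Akt Thr308 and an HRP secondary, and read by fluorescence (ex 325/em 420 nm). Values are the geometric mean of ≥2 determinations.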

[22] = target: Phosphatidylinositol 4,5-bisphosphate 3-kinase catalytic subunit gamma isoform (Homo sapiens, UniProt P48736); test: Inhibition of human recombinant PI3Kgamma assessed as depletion of ATP substrate by Ultra Glo luciferase assay; summary of the method: as §3
[23] = Apparent permeability from apical (pH 6.5) to […] of human Caco2 cells; assay type: ADME, cell-based; settings: Caco-2, pH 6.5

T2 sequence (P42338 whole entry, canonical isoform): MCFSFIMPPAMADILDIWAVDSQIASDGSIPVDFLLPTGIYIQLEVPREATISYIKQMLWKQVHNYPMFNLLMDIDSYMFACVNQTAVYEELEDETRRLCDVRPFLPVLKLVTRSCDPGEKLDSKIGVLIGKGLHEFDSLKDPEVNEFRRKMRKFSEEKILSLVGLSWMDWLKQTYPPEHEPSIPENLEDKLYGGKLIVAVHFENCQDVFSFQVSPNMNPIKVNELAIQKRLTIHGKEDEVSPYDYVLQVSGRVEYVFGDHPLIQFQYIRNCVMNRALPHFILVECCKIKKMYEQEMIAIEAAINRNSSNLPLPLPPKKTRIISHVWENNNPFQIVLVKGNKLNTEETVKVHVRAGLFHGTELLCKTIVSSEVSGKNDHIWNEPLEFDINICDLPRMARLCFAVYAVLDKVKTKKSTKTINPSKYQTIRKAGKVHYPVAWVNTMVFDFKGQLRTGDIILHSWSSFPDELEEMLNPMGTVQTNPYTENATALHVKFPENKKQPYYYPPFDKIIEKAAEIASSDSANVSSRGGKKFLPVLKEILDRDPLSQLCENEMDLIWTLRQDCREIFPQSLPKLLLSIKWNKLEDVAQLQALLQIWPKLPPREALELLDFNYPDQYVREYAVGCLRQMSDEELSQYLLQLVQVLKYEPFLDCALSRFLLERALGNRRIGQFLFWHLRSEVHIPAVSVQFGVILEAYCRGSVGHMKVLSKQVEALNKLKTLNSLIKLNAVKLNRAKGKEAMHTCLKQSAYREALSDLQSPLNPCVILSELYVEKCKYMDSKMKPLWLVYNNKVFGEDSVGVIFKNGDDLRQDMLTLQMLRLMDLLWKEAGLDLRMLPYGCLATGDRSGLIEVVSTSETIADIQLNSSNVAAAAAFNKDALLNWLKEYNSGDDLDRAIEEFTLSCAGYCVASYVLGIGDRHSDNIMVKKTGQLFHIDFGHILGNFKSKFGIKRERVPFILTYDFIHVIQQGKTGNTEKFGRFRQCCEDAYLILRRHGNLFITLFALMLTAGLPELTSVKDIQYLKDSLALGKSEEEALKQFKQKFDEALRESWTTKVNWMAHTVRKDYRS
T3 sequence (P42336 whole entry, canonical isoform): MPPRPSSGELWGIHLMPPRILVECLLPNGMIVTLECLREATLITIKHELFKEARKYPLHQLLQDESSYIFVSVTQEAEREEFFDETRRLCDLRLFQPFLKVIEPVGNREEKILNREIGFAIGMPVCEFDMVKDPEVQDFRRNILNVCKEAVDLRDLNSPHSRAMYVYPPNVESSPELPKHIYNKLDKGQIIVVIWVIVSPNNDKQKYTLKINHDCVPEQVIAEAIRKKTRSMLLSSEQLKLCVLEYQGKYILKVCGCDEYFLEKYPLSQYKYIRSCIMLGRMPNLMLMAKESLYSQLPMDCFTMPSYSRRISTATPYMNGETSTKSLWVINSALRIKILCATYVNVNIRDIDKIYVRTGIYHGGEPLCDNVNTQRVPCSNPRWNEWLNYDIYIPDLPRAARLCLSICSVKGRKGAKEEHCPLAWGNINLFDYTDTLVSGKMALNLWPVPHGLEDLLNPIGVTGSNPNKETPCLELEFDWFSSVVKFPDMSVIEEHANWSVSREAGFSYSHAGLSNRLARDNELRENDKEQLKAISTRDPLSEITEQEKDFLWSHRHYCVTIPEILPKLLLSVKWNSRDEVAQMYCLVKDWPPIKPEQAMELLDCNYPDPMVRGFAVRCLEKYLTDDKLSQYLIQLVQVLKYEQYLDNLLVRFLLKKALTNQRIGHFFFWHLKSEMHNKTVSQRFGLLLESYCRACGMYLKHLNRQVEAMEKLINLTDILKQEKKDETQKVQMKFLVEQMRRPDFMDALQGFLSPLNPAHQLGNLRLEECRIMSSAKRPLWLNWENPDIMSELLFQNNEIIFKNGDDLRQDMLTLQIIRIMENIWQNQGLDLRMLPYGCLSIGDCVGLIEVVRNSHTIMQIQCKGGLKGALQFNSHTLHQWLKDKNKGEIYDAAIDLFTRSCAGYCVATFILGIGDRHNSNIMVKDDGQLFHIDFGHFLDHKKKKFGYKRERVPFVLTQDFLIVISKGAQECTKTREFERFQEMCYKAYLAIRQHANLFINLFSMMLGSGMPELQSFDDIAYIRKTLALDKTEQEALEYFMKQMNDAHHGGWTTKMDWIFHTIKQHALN
Chain of Phosphatidylinositol 4,5-bisphosphate 3-kinase catalytic subunit gamma isoform (P48736 whole entry, canonical isoform): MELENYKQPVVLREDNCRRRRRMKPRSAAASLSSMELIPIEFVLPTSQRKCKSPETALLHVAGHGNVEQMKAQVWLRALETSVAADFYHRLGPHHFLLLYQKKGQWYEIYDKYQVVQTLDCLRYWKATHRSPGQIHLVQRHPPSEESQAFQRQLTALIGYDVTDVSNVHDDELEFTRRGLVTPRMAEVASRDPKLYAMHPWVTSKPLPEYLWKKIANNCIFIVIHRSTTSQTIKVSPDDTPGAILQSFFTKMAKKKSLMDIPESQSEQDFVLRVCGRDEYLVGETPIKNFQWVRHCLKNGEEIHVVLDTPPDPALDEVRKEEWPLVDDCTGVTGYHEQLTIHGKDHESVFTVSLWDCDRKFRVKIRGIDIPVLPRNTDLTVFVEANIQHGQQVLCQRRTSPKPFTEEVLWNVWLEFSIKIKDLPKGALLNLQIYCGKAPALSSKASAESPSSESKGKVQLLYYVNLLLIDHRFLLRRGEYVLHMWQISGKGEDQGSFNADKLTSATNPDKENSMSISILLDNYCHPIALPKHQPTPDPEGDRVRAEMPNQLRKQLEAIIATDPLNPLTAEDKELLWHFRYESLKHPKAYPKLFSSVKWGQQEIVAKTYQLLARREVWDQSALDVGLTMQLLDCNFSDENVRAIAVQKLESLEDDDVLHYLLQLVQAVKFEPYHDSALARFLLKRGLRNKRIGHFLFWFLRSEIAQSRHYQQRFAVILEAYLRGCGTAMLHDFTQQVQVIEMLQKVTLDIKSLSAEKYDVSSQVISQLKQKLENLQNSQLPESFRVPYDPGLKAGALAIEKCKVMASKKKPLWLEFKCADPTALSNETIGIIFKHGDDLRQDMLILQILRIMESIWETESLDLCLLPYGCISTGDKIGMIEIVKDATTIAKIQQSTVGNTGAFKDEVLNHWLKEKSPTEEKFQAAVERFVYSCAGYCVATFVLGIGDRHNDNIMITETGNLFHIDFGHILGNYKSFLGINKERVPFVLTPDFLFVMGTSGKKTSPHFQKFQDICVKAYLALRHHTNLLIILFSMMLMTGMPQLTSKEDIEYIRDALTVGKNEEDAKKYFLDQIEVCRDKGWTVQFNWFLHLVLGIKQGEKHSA

fraction unbound [2]: 0.12
IC50 [3]: 32 nM
fraction unbound [4]: 0.047
IC50 [5]: 3 nM
clearance [8]: 82 mL/min/kg
concentration at 1 h [9]: 13 µM
hepatocyte CLint [10]: 11 µL/min/1e6 cells
concentration at 8 h [11]: 2.6 µM
solubility [12]: 15 µM (≈ 6.86 µg/mL)
bioavailability [13]: 31%
concentration at 4 h [14]: 6.8 µM
IC50 [15]: 75 nM
IC50 [16]: 5 nM
logD [17]: 3
IC50 [21]: 1200 nM
IC50 [22]: 510 nM
Papp A→B [23]: 50 ×10⁻⁶ cm/s
Compound: C[C@@H](Nc1cc(F)cc(F)c1)c1cc(C(=O)N(C)C)cn2c(=O)cc(N3CCOCC3)nc12
inhibition in vivo at 100 mg/kg [1]: 80%
inhibition in vivo at 100 mg/kg [6]: 92%
Ratio [7]: 41
Ratio [18]: 106
inhibition in vivo at 100 mg/kg [19]: 56%
Ratio [20]: 204
